Results on eleven compounds are retold here after ChEMBL document CHEMBL3232910, “Synthesis and evaluation of several oleanolic acid glycoconjugates as protein tyrosine phosphatase 1B inhibitors” (Eur J Med Chem, 2014).

The target of test [1] is T1, Tyrosine-protein phosphatase non-receptor type 1 (Homo sapiens, UniProt P18031).
T1 sequence (P18031 whole entry): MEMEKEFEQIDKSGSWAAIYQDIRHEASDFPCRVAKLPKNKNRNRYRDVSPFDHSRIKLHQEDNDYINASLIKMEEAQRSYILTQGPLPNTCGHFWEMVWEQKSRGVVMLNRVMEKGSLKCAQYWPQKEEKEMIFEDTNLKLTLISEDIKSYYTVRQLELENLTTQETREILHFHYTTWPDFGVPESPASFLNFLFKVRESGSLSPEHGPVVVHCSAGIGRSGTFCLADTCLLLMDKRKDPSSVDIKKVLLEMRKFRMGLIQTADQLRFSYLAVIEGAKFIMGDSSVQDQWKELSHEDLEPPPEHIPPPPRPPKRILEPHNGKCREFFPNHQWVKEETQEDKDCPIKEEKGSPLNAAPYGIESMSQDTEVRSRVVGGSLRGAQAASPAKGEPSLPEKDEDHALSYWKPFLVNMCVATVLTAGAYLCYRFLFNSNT
Kind of test: Inhibition of recombinant PTP1B (unknown origin) using p-nitrophenyl phosphate as substrate assessed as inhibition of release of p-nitrophenol preincubated for 10 mins measured before substrate addition after 30 mins by spectrophotometry. Summed up: (§1)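 Enzyme diluted in 25 mM HEPES, 50 mM NaCl, 2.5 mM EDTA, 0.1% BSA, pH 7.2. Inhibitor in DMSO was preincubated with enzyme in 50 mM HEPES, 2.5 mM EDTA, pH 7.0 at 37 C for 10 min. pNPP was then added, 30 min at 37 C, stopped with 2 M Na2CO3, A405 read.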

Test [2] has as its target T2, Tyrosine-protein phosphatase non-receptor type 1 (Homo sapiens) (UniProt P18031).
T2 sequence (whole entry): T1 sequence (P18031 whole entry)
In words: Inhibition of recombinant PTP1B (unknown origin) using p-nitrophenyl phosphate as substrate assessed as inhibition of release of p-nitrophenol preincubated for 10 mins measured before substrate addition at 10 ug/ml after 30 mins by spectrophotometry.

The species entered for the next test is Homo sapiens. Kind of test: Selectivity ratio of IC50 for TCPTP (unknown origin) to IC50 for recombinant PTP1B (unknown origin). Summed up:
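Ratio of TCPTP IC50 to PTP1B IC50. Both come from the same pNPP hydrolysis assay: 10 min preincubation at 37 C in 50 mM HEPES, 2.5 mM EDTA, pH 7.0, 30 min reaction, Na2CO3 quench, A405. IC50 from 4-parameter logistic fits.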

Test [3] addresses T3, Tyrosine-protein phosphatase non-receptor type 2 (Homo sapiens, UniProt P17706).
T3 sequence (P17706 whole entry): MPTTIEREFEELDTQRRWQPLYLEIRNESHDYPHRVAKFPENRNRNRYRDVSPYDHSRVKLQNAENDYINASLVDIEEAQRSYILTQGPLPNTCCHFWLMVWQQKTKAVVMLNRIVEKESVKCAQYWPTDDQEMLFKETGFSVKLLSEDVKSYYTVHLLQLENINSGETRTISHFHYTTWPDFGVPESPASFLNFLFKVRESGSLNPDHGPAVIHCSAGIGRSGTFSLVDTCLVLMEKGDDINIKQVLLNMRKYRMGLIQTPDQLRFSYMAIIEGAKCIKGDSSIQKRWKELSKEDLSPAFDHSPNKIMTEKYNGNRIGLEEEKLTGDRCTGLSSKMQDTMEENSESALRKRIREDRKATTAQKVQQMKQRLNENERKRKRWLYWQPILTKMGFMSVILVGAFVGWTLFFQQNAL
In words: Inhibition of TCPTP (unknown origin) using p-nitrophenyl phosphate as substrate assessed as inhibition of release of p-nitrophenol preincubated for 10 mins measured before substrate addition after 30 mins by spectrophotometry. Put shortly:
as §1

Where only a bound is given, the exact number is not on record here.

Usually IC50 stands for the point on the concentration scale where inhibition reaches its midpoint. A word on the inhibition: it is how much of the control response was suppressed. On to `CC1(C)CC[C@]2(C(=O)O[C@@H]3O[C@H](CNC(=O)c4ccccc4C(=O)O)[C@@H](O)[C@H](O)[C@H]3O)CC[C@]3(C)C(=CC[C@@H]4[C@@]5(C)CC[C@H](O[C@@H]6O[C@H](CO)[C@H](O)[C@H](O)[C@H]6O)C(C)(C)[C@@H]5CC[C@]43C)[C@@H]2C1`, for which the half-maximal inhibitory concentration (IC50) in test [1] was 6.53 µM; in test [3], 14.6 µM. For the same compound, the inhibition in test [2] was > 54.7%. In addition, the Ratio IC50 in the test listed under Homo sapiens was 2.2.

On to `CC1(C)CC[C@]2(C(=O)O[C@@H]3O[C@H](CNC(=O)c4ccccc4C(=O)O)[C@@H](O)[C@H](O)[C@H]3O)CC[C@]3(C)C(=CC[C@@H]4[C@@]5(C)CC[C@H](O[C@@H]6O[C@H](CO)[C@@H](O[C@@H]7O[C@H](CO)[C@H](O)[C@H](O)[C@H]7O)[C@H](O)[C@H]6O)C(C)(C)[C@@H]5CC[C@]43C)[C@@H]2C1`, for which the IC50 in test [1] came out at 1.03 µM; in test [3], 4.11 µM. The inhibition in test [2] is > 54.7%. In the test listed under Homo sapiens, the Ratio IC50 was determined as 4.

Take `CC1(C)CC[C@]2(C(=O)O[C@@H]3O[C@H](CNC(=O)c4ccccc4C(=O)O)[C@@H](O)[C@H](O)[C@H]3O)CC[C@]3(C)C(=CC[C@@H]4[C@@]5(C)CC[C@H](O[C@@H]6OC[C@H](O)[C@H](O)[C@H]6O)C(C)(C)[C@@H]5CC[C@]43C)[C@@H]2C1`: the IC50 in test [1] was found to be 5.67 µM; in test [3], 12.4 µM. Further, in test [2], the inhibition was > 54.7%. Further, the Ratio IC50 in the test filed under Homo sapiens is 2.2.

For the compound `CC1(C)CC[C@]2(C(=O)O[C@@H]3O[C@H](CNC(=O)c4ccccc4C(=O)O)[C@@H](O)[C@H](O)[C@H]3O)CC[C@]3(C)C(=CC[C@@H]4[C@@]5(C)CC[C@H](O[C@@H]6O[C@H](CO)[C@@H](O)[C@H](O)[C@H]6O)C(C)(C)[C@@H]5CC[C@]43C)[C@@H]2C1`, the results for the IC50 in test [1] and in test [3] were 17.2 µM and 30.5 µM, respectively. Further, the inhibition in test [2] is > 54.7%. In the test listed under Homo sapiens, the Ratio IC50 was determined as 1.8.

For `C[C@@H]1O[C@@H](O[C@H]2CC[C@]3(C)[C@H]4CC=C5[C@@H]6CC(C)(C)CC[C@]6(C(=O)O[C@@H]6O[C@H](CNC(=O)c7ccccc7C(=O)O)[C@@H](O)[C@H](O)[C@H]6O)CC[C@@]5(C)[C@]4(C)CC[C@H]3C2(C)C)[C@@H](O)[C@H](O)[C@@H]1O`, the values for the IC50 in test [1] and in test [3] were 10.4 µM and 8.73 µM, respectively. The inhibition in test [2] was > 54.7%. Further, the Ratio IC50 in the test filed under Homo sapiens amounted to 0.8.

Regarding `CC1(C)CC[C@]2(C(=O)O[C@@H]3O[C@H](CNC(=O)c4ccccc4C(=O)O)[C@@H](O)[C@H](O)[C@H]3O)CC[C@]3(C)C(=CC[C@@H]4[C@@]5(C)CC[C@H](O[C@@H]6O[C@H](CO[C@@H]7O[C@H](CO)[C@@H](O)[C@H](O)[C@H]7O)[C@@H](O)[C@H](O)[C@H]6O)C(C)(C)[C@@H]5CC[C@]43C)[C@@H]2C1`, the values for the IC50 in test [1] and in test [3] were 3.12 µM and 2.98 µM, respectively. In addition, the inhibition in test [2] was > 54.7%. Further, the Ratio IC50 in the test filed under Homo sapiens turned out to be 1.

Regarding `C[C@@H]1O[C@@H](O[C@H]2CC[C@]3(C)[C@H]4CC=C5[C@@H]6CC(C)(C)CC[C@]6(C(=O)O[C@@H]6O[C@H](CNC(=O)c7ccccc7C(=O)O)[C@@H](O)[C@H](O)[C@H]6O)CC[C@@]5(C)[C@]4(C)CC[C@H]3C2(C)C)[C@H](O)[C@H](O)[C@H]1O`, in test [1], the IC50 amounted to 26.5 µM. Also, the inhibition in test [2] was > 54.7%.

In the case of `CC1(C)CC[C@]2(C(=O)O[C@@H]3O[C@H](CNC(=O)c4ccccc4C(=O)O)[C@@H](O)[C@H](O)[C@H]3O)CC[C@]3(C)C(=CC[C@@H]4[C@@]5(C)CC[C@H](O[C@@H]6O[C@H](CO)[C@@H](O[C@@H]7O[C@H](CO)[C@@H](O)[C@H](O)[C@H]7O)[C@H](O)[C@H]6O)C(C)(C)[C@@H]5CC[C@]43C)[C@@H]2C1`, the IC50 in test [1] is 0.78 µM; in test [3], 2.16 µM. Besides, in test [2], the inhibition was > 54.7%. For the same compound, the Ratio IC50 in the test listed under Homo sapiens worked out at 2.8.

For the compound `CC1(C)CC[C@]2(C(=O)O[C@@H]3O[C@H](CNC(=O)c4ccccc4C(=O)O)[C@@H](O)[C@H](O)[C@H]3O)CC[C@]3(C)C(=CC[C@@H]4[C@@]5(C)CC[C@H](O[C@H]6O[C@H](CO)[C@@H](O)[C@H](O)[C@@H]6O)C(C)(C)[C@@H]5CC[C@]43C)[C@@H]2C1`, the IC50 in test [1] was 15.9 µM. Also, the inhibition in test [2] was > 54.7%.

`CC1(C)CC[C@]2(C(=O)O[C@@H]3O[C@H](CNC(=O)c4ccccc4C(=O)O)[C@@H](O)[C@H](O)[C@H]3O)CC[C@]3(C)C(=CC[C@@H]4[C@@]5(C)CC[C@H](O[C@@H]6OC[C@@H](O)[C@H](O)[C@H]6O)C(C)(C)[C@@H]5CC[C@]43C)[C@@H]2C1`: the values for the IC50 in test [1] and in test [3] were 16.6 µM and 15.5 µM, respectively. Also, the inhibition in test [2] was > 54.7%. Also, the Ratio IC50 in the test listed under Homo sapiens came out at 0.9.

As for `CC1(C)CC[C@]2(C(=O)O[C@@H]3O[C@H](CNC(=O)c4ccccc4C(=O)O)[C@@H](O)[C@H](O)[C@H]3O)CC[C@]3(C)C(=CC[C@@H]4[C@@]5(C)CC[C@H](O)C(C)(C)[C@@H]5CC[C@]43C)[C@@H]2C1`, the values for the IC50 in test [1] and in test [3] were 20.4 µM and 24.4 µM, respectively. The inhibition in test [2] is 54.7%. For the same compound, the Ratio IC50 in the test listed under Homo sapiens came out at 1.2.
